Source: PubChem (The Scripps Research Institute Molecular Screening Center)
Most compounds without a hit are left out; they make up all but 4.6% or so of the library.
TAAR1 antagonist – human TAAR1 antagonists, primary screen, Fluo-8 calcium fluorescence, CHO RD-HGA16 cells; antagonist; inhibition, % at 3 µM; 360,000 tested, 1.5% active; AID 624466, 2012;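 active = inhibition above a per-plate cutoff, the mean inhibition of test compounds on that plate plus 3 SD, cut at about 49% in these data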;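 also: 0% = DMSO plus EC80 beta-PEA response and 100% = DMSO alone without agonist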
Target sequence (Q96RJ0 whole entry, looked up): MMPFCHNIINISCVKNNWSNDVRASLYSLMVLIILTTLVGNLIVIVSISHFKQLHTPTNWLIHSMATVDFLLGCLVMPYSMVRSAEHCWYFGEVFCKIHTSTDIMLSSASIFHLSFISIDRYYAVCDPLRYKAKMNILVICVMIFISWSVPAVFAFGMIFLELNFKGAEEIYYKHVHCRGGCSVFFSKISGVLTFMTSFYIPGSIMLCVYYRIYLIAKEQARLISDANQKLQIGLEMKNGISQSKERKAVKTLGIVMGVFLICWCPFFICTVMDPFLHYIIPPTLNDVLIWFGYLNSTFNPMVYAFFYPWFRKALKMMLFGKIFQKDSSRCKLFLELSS
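Test system: hTAAR1-expressing CHO RD-HGA16 cells, Gα16-coupled; Probe or stimulus: EC80 β-phenethylamine stimulus; Compound dosing: single nominal final test compound concentration of 3 µM; Timing: 140 s kinetic read after compound, 140 s after agonist; Signal: Fluo-8 calcium-sensitive fluorescence; Measure: % inhibition of agonist calcium response; Controls: DMSO and EC80 PEA controls.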
OX1R antag-1 – antagonists of human orexin 1 receptor (OX1R); Orexin/Hypocretin receptor type 1 (Homo sapiens), O43613; OX1R-expressing cells, FRET antagonist read-out; inhibition, % at 6.6 µM; 330,000 tested, 1.8% active; AID 485270, 2010; in the data active = inhibition mostly above about 38%, no sharp cut-off; inactive = mostly below about 40%;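 also: 0% = agonist challenge alone and 100% = reference antagonist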
CHO parental Ca – ATP-evoked calcium signal inhibitors, parental CHO, primary screen, counter-screen for OX1R antagonist project, cell-based, fluorescence, Fluo-8 calcium dye; parental CHO-K1, ATP-induced calcium, Fluo-8 fluorescence; inhibition, % at 5.6 µM; 330,000 tested, 0.63% active; AID 463079, 2010;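 active = inhibition above that plate's mean sample inhibition plus 3 SD, cut at about 26% in these data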;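 also: 0% = ATP-challenged DMSO wells and 100% = DMSO wells without ATP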
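Assay system: parental CHO cells; Read-out basis: percent inhibition of ATP-evoked calcium rise, normalized to controls; Benchmarks: ATP and no-ATP DMSO wells; Compound dosing: single nominal dose of 5.6 µM per compound; Signal: Fluo-8 calcium dye fluorescence; Also added: ATP as calcium-mobilizing challenge; Repeats: singlicate.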
TAAR1 agonist – human TAAR1 agonists, primary screen, Fluo-8 calcium fluorescence, CHO RD-HGA16 cells. AID 624467, 2012. activation, % at 3 µM. vehicle wells 0%, saturating PEA agonist 100%. 360,000 tested, 0.99% active;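 active = activation above the mean activation of all test compounds in the run plus 3 SD, cut at about 38% in these data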
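Test system: RD-HGA16 (CHO) cells co-expressing Gα16 and hTAAR1; dosing: one-point dosing at 3 µM (nominal); timing: 17-24 h seeding, 75 min 37 °C dye, 30 min RT; signal: kinetic Fluo-8 calcium fluorescence; read-out basis: % activation relative to PEA EC100 response; controls: DMSO and PEA EC100; replicates: n 1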
GPR7 antagonist – GPR7 receptor antagonists, primary screen, cell-based, fluorescence, single concentration; 290,000 tested, 1.1% active; inhibition, % at 4.4 µM; Neuropeptides B/W receptor type 1 (Homo sapiens), P48145; GPR7-expressing cells, fluorescence antagonist assay; in the data active = inhibition above about 16%, passing the limit was not always enough;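 also: cells stimulated with the agonist NPW; 0% = agonist with vehicle and 100% = vehicle without agonist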
Target sequence (P48145 whole entry, looked up): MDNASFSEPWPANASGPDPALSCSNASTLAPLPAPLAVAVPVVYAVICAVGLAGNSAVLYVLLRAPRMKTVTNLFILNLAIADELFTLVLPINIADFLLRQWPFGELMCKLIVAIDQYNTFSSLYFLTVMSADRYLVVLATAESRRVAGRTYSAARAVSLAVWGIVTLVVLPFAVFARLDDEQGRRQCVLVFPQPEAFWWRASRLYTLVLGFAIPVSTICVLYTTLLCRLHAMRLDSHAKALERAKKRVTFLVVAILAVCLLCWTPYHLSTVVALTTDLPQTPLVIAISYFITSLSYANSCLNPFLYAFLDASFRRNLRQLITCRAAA
OX1R antag-2 – OX1R (HCRTR1) antagonists, primary screen, fluorescence, CHO/OX1R cells, Fluo-8 calcium, orexin A. Fluo-8 calcium fluorescence. inhibition, % at 5 µM. 330,000 tested, 0.43% active. Orexin/Hypocretin receptor type 1 (Homo sapiens), O43613;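 active = inhibition above its plate's threshold, mean inhibition of all tested compounds on the plate plus 3 SD, cut at about 37% in these data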;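 also: 0% = orexin A challenge wells and 100% = SB-334867-A antagonist wells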
TAAR1 nonsel count – nonselective antagonists in TAAR1 counter-screen cells, counter-screen for hTAAR1 antagonist project, cell-based, fluorescence, calcium; inhibition, % at 3 µM; 2,400 tested, 77% active; AID 651780, 2012; counterscreen cell line, antagonist mode; shares compounds with TAAR1 antagonist; in the data active = inhibition above about 22%;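 also: CHO-Ga16 host cells stimulated with ATP at an EC80 level; 0% = agonist EC80 plus vehicle and 100% = vehicle without agonist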
TAAR1 ant conf – human TAAR1 antagonists, retest of hits, confirmation, cell-based, fluorescence. shares compounds with TAAR1 antagonist. TAAR1-expressing cells, fluorescence antagonist read-out. inhibition, % at 3 µM. 2,400 tested, 40% active. AID 651785, 2012; in the data active = inhibition above about 49%;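 also: CHO-Ga16 host cells challenged with agonist PEA near its EC80; 0% = agonist at EC80 plus vehicle and 100% = vehicle with no agonist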
Ga16 nonsel ag – calcium activation in Ga16-expressing cells, counter-screen for TAAR1 antagonist project, cell-based, fluorescence; shares compounds with TAAR1 antagonist; agonist counterscreen; activation, % at 3 µM; 2,400 tested, 18% active; in the data active = activation above about 12%;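 also: 0% = vehicle wells and 100% = saturating stimulus response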
TAAR1 ag counter – TAAR1 activation by candidate antagonists – cell-based, fluorescence, counter-screen for TAAR1 antagonist project | shares compounds with TAAR1 antagonist | hTAAR1 cell line, agonist mode | activation, % at 3 µM | 2,400 tested, 2% active; in the data active = activation above about 37%;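 also: CHO cells stably expressing TAAR1 with calcium dye readout; 0% = DMSO vehicle and 100% = full agonist response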
* = called active by the depositor; / = no result shown.

SMILES | TAAR1 antagonist | OX1R antag-1 | CHO parental Ca | TAAR1 agonist | GPR7 antagonist | OX1R antag-2 | TAAR1 nonsel count | TAAR1 ant conf | Ga16 nonsel ag | TAAR1 ag counter
CCOc1ccc2c(c1)C(=O)C(=O)N2CC1COc2ccccc2O1 (centres undefined) | 2 | -8 | -7 | -2 | 25 | -8 | / | / | / | /
Cc1cc(C)c(NC(=O)CSc2cccc[n+]2[O-])c(C)c1 | -1 | 5 | -7 | 1 | / | -8 | / | / | / | /
O=C1N(Cc2ccc(F)cc2)CCN1c1ccc(F)cc1 | -15 | 10 | 3 | 2 | -4 | -18 | / | / | / | /
O=C1N[C@@H](Cc2ccccc2)COC(=O)[C@@H](Cc2ccc(F)cc2)CC/C=C/C[C@H]1CC(=O)N(CCO)Cc1ccccc1 | 66* | 13 | -10 | 30 | / | 20 | 31* | 44 | 11 | 15
COc1cccc(-c2nn(-c3ccc(C)cc3)cc2C(=O)N(C)CC(=O)Nc2cccc(F)c2)c1 | 61* | 11 | -18 | 4 | / | 3 | 29* | 33 | 4 | 6
CN(C)c1ccc(N2C(=O)CC(Sc3ccccc3C(=O)O)C2=O)cc1 (centres undefined) | -15 | 5 | -4 | 3 | -2 | -5 | / | / | / | /
CC(C)(C)c1ccc(CNc2ccc([N+](=O)[O-])cn2)cc1 | 68* | 8 | 5 | 1 | 2 | -12 | 14 | 39 | 12* | 16
CCOC(=O)N1CCN(C(=O)c2ccc(S(=O)(=O)Nc3ccccc3)cc2)CC1 | -15 | 15 | -4 | 11 | / | 9 | / | / | / | /
CCOC(=O)c1c(C)[nH]c(C(=O)COC(=O)c2[nH]c(C)c(C(C)=O)c2C)c1C | 77* | 20 | -11 | 29 | -2 | -8 | 63* | 66* | 15* | 14
CSc1sccc1/C=N/O | -1 | 9 | 3 | 2 | 6 | 1 | / | / | / | /
O=C1NC[C@H](c2ccccc2)OC(=O)[C@H](Cc2ccc(F)cc2)C/C=C\C[C@@H]1CC(=O)N(CCO)Cc1ccccc1 | 77* | 33 | -21 | 32 | / | 18 | 32* | 47 | 9 | 7
COc1ccc(N2CCN(C(=O)COC(=O)CCOc3cc(C)ccc3C)CC2)cc1 | 51* | 18 | 0 | 10 | / | -27 | 40* | 52* | 12* | 7
Cc1cc(-c2cc(NC(=O)Cc3c[nH]c4ccccc34)ccc2Nc2cccnc2)ccc1F | 63* | / | / | 9 | / | / | 27* | 35 | 5 | 0
CCN1C(=O)C(=O)c2cc(C)ccc21 | -5 | 25 | -6 | 8 | / | -8 | / | / | / | /
CCC(C)Nc1ncnc2c1cnn2Cc1ccc(Cl)cc1 (centres undefined) | 55* | 10 | 0 | 4 | -12 | -11 | 17 | 35 | 13* | 18
O=C(COc1ccccc1)N=C1SC2CS(=O)(=O)CC2N1c1ccc(F)cc1 (centres undefined) | 7 | 20 | 3 | 2 | -8 | -6 | / | / | / | /
Nc1c(C(=O)OCC2CCCO2)c2nc3ccccc3nc2n1-c1ccc2c(c1)OCCO2 (centres undefined) | 52* | 27 | -19 | 8 | -7 | -4 | 30* | 39 | 7 | 8
c1ccc(-c2nc(SCc3nc4ccccc4[nH]3)c3oc4ccccc4c3n2)cc1 | 54* | 14 | -13 | 2 | / | -2 | 18 | 15 | 1 | -2
CN1CCN(C2CN(Cc3cn(Cc4ccc(Cl)cc4)nn3)S(=O)(=O)C2)CC1 (centres undefined) | -20 | / | / | 3 | / | / | / | / | / | /
CC(NC(=O)c1ccc(CS(=O)(=O)c2ccc(Cl)cc2)o1)c1ccc2c(c1)OCCO2 (centres undefined) | 59* | 21 | -18 | 19 | 2 | -21 | 32* | 53* | 11 | 9
Cc1ccc2nc(-c3ccc(NC(=O)CN(c4ccccc4C)S(C)(=O)=O)cc3)sc2c1 | 34 | 12 | 27 | 1 | 0 | -1 | / | / | / | /
COc1ccc(-c2cc(NC(=O)Cc3c[nH]c4ccccc34)ccc2Nc2cccnc2)c(OC)c1 | 64* | / | / | 9 | / | / | 32* | 52* | 6 | 6
Nc1ccc2oc(=O)c(-c3ccccc3)cc2c1 | -2 | 0 | -12 | -2 | 5 | -9 | / | / | / | /
Cc1cc(C)c2c(=O)n(CC(=O)N3CCC(Cc4ccccc4)CC3)sc2n1 | / | / | / | / | -1 | / | / | / | / | /
CCOC(=O)c1nnn(-c2nonc2N)c1CN(CC)c1ccccc1 | 15 | 8 | 2 | 0 | -12 | -17 | / | / | / | /
SMILES | TAAR1 antagonist | OX1R antag-1 | CHO parental Ca | TAAR1 agonist | GPR7 antagonist | OX1R antag-2 | TAAR1 nonsel count | TAAR1 ant conf | Ga16 nonsel ag | TAAR1 ag counter
O=C(N/N=C\c1cccc(F)c1)c1ccc(-c2ccccc2)cc1 | 57* | / | / | -1 | -20 | / | -5 | 29 | 0 | -2
CC(C)CNC(=O)C1(C)CCCN1C(=O)c1cncc(Br)c1 (centres undefined) | -3 | / | / | 0 | / | / | / | / | / | /
COc1cccc(CN(C)CC(=O)Nc2cccc3ccccc23)c1 | -15 | 48 | -29 | 0 | -12 | 13 | / | / | / | /
Cc1cccc(C(=O)NCC(=O)OCC(=O)c2ccc(C)s2)c1 | -7 | 2 | -13 | -1 | / | -9 | / | / | / | /
CC(=O)n1cc([C@H]2C=C(C(=O)N3CCN(Cc4ccccc4)CC3)O[C@@H](OCc3ccc(CO)cc3)C2)c2ccccc21 | 69* | 13 | -22 | 27 | -14 | -6 | 35* | 46 | 9 | 9
CCn1c(SCC(=O)c2[nH]c(C)c(C(C)=O)c2C)nnc1-c1cccs1 | 21 | 11 | 5 | 22 | -1 | -12 | / | / | / | /
Cc1c(/C=N/NC(=O)c2ccccc2O)c2ccccn2c1C(=O)c1ccc(F)cc1 | 93* | 32 | 11 | 13 | -8 | 30 | 48* | 94* | 12* | 10
